The source of these data is ChEMBL document CHEMBL1135976, “Antimalarial activity of yingzhaosu A analogues” (J Med Chem, 2002).

The test system of series [1] is FM3A. As to the kind of experiment: Effective concentration against mouse mammary FM3A cells. Type of series: ADME, cell-based. The method, boiled down: (§1)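 Mouse mammary tumor FM3A cells in culture served as the mammalian cytotoxicity counterscreen. EC50 was determined; where no activity was found at 10 μM, percent growth inhibition at that concentration was given.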

Series [2] concerns Mus musculus. As to the kind of experiment: Mice survival days reported after intramuscular administration. Type of series: ADME, organism-based. Conditions: in vivo, im. The essentials:
(§2)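 P. berghei NK 65 strain in mice, five per group. Compounds in olive oil were given ip or im once daily on days 0–3, starting on the day of infection. Parasitemia was read on day 4 from Giemsa-stained tail blood smears, counting 1×10^4 erythrocytes per film, and suppression calculated against DMSO sham-treated infected controls. Survival was recorded in days. Values are means of five mice, one test.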

In series [3] the test system is Mus musculus. The experiment in a line: Mice survival days reported after intraperitoneal administration. The note with it: in vivo, ip. Type of series: ADME, organism-based. The method, boiled down: as §2
The test system of another series is Plasmodium berghei. As to the kind of experiment: Antimalarial activity against Plasmodium berghei infected mice (Mus musculus) after intramuscular administration at a dose 100 mg/kg/day. Type of series: ADME, organism-based. Further details: route intramuscular. Conditions: im. The method, boiled down:
as §2

Series [4] is described as follows: Selectivity as the ratio of EC50 value for FM3A cells to that of Plasmodium falciparum. It counts as functional. The essentials: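 Selectivity was taken as the mean EC50 in FM3A cells divided by the mean EC50 against P. falciparum FCR-3.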
Another series relates to Plasmodium falciparum. The experiment in a line: In vitro antimalarial activity against Plasmodium falciparum. Type of series: functional, organism-based. The essentials: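 Chloroquine-sensitive P. falciparum FCR-3 strain cultured in vitro. EC50 was determined.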
Series [5] relates to FM3A. As to the kind of experiment: Percent inhibition of growth against mouse mammary FM3A cells. Type of series: cell-based. Further details: concentration or dose not given beside the values. The essentials:
as §1

Where only a bound is given, the exact number is not on record here.

Take `CCOC(=O)C(I)C12CCCC(C1)C(C)(C)OO2` (configuration not stated): the 50% effective concentration (EC50) in the series on FM3A [1] stood at 3.1 µM; with Plasmodium falciparum it was 0.011 µM. In addition, the Survival stood at 9.8 days in the series on Mus musculus [2] and 6.5 days in the series on Mus musculus [3]. Besides, in the series on Plasmodium berghei, the inhibition at 100 mg/kg was 80%. For the same molecule, in series [4], the Selectivity amounted to 282.

`CC1(CI)C[C@H]2CCCCC2O1` (some centres not stated) yielded an Inhibition with FM3A [5] of 34%. Moreover, the values for the EC50 in the series on FM3A [1] and in the series on Plasmodium falciparum were above 210 µM and 120 µM, respectively. For the same molecule, the Selectivity in series [4] is listed as above 2.

On to `CC1(C)OC2(CI)CCCC1C2` (configuration not stated), for which the Inhibition in the series with FM3A [5] was determined as 10%. Also, the 50% effective concentration (EC50) is above 84 µM in the series with FM3A [1] and 5.8 µM in the series on Plasmodium falciparum. For the same molecule, in series [4], the Selectivity is above 14.

`COC12CCC[C@H](CC(C)(CI)OO1)C2` (some centres not stated) came in with an Inhibition in the series on FM3A [5] of 6%. Besides, the EC50 in the series with FM3A [1] was above 80 µM; with Plasmodium falciparum, 2.5 µM. In addition, the Selectivity in series [4] is listed as above 32.

In turn, `CC12CCC[C@@H](C1)C(C)(CI)OO2` (some centres not stated) had an Inhibition in the series with FM3A [5] of 10%. Also, the 50% effective concentration (EC50) with FM3A [1] was above 84 µM; in the series on Plasmodium falciparum, 0.013 µM. Also, in series [4], the Selectivity is reported as above 6462.

Consider `COC12C[C@H](CC[C@@H]1C)C(C)(CI)OO2` (some centres not stated), for which, in the series with FM3A [5], the Inhibition was determined as 8%. Besides, the results for the concentration for a half-maximal effect (EC50) with FM3A [1] and with Plasmodium falciparum were above 54 µM and 2 µM, respectively. Further, the Selectivity in series [4] was above 27.

Turning to `CC1(C)OOC2(CI)CCCC1C2` (configuration not stated), the EC50 is 68 µM in the series on FM3A [1] and 0.04 µM with Plasmodium falciparum. Besides, the Survival with Mus musculus [2] turned out to be 9.6 days; with Mus musculus [3], 7 days. The molecule further came in with an inhibition at 100 mg/kg with Plasmodium berghei of 99%. The Selectivity in series [4] came out at 1700.

Take `CC1(CI)C[C@H]2CCCC(C2)OO1` (some centres not stated): the Inhibition in the series with FM3A [5] is listed as 47%. Further, the concentration giving a half-maximal response (EC50) was above 96 µM in the series with FM3A [1] and 3 µM in the series on Plasmodium falciparum. Also, the Selectivity in series [4] is above 32.

With `COC12CCC[C@@H](C1)C(C)(CI)OO2` (some centres not stated), in the series with FM3A [5], the Inhibition is 19%. Moreover, the 50% effective concentration (EC50) in the series with FM3A [1] was above 70 µM; in the series on Plasmodium falciparum, 1.7 µM. Moreover, the Selectivity in series [4] is recorded as above 41.

`CC1(CI)C[C@H]2CCCC[C@@H]2OO1` (relative stereo): the EC50 in the series on FM3A [1] worked out at 66 µM; in the series on Plasmodium falciparum, 1.5 µM. Also, the Selectivity in series [4] is reported as 44.

Take `C[C@@H]1CC[C@H]2[C@@H](C)C(=O)O[C@@H]3O[C@@]4(C)CC[C@@H]1[C@]32OO4` [ARTEMISININ]: the Selectivity in series [4] came to 1000.

In the series with FM3A [5], `CC12CCC[C@H](C1)C(C)(CI)O2` (some centres not stated) gave an Inhibition of 0%. Also, the figures for the concentration for a half-maximal effect (EC50) with FM3A [1] and with Plasmodium falciparum were above 48 µM and 1 µM, respectively. For the same molecule, the Selectivity in series [4] is above 48.

In the series on FM3A [5], `COC12CCC[C@@H](C1)C(I)C(C)(C)OO2` (some centres not stated) had an Inhibition of 10%. The concentration giving a half-maximal response (EC50) in the series with FM3A [1] is above 64 µM; with Plasmodium falciparum, 15 µM. For the same molecule, the Selectivity in series [4] is listed as above 4.

By EC50 is commonly meant the concentration that produces a half-maximal response. The inhibition is the share of the control response that was lost under treatment. For orientation: Inhibition means how much of the control response was suppressed.
